Published values of several laboratories.
Compare with care: the assays were run in different laboratories.
Target: Maternal embryonic leucine zipper kinase (MELK, Homo sapiens, UniProt Q14680)

O=C(NCCCN1CCOCC1)c1ccc(Nc2ncc(Cl)c(-c3ccc(Cl)s3)n2)cc1  remaining binding (binding; competition with immobilised ligand; 1 µM): 69%
O=S(=O)(NC1CCC(c2cc(F)ccc2F)(S(=O)(=O)c2ccc(Cl)cc2)CC1)C(F)(F)F (stereo not shown)  remaining binding (cell-free assay; competition with immobilised ligand; 1 µM): 69%
FC(F)(F)Oc1cccc(-c2cnc3ccc(-c4ccncc4)nn23)c1  remaining binding (cell-free assay; competition with immobilised ligand; 5 µM): 56%
COc1cnc(Nc2cccc(S(N)(=O)=O)c2)nc1N1CCN(c2ccccc2)CC1  remaining binding (binding; competition with immobilised ligand; 1 µM): 88%
C[C@@H]1CCN(c2nccc(-c3cnn4ncccc34)n2)C1  remaining binding (binding; 1 µM): 48%
O=C(NCCCN1CCOCC1)c1ccc(Nc2nccc(-c3cc4ccccc4s3)n2)cc1  remaining binding (binding; competition with immobilised ligand; 1 µM): 100%
Nc1ncc2c(n1)-c1c([nH]c3ccc(C#CC4CC4)cc13)CCCC2  remaining binding (binding; competition with immobilised ligand; 1 µM): 100%
c1cnn2ncc(-c3ccnc(N4CCC45COC5)n3)c2c1  remaining binding (binding; 1 µM): 52%
O=C(NCC1CCOCC1)c1n[nH]cc1NC(=O)c1c(F)cccc1F  remaining binding (binding; competition with immobilised ligand; 1 µM): 69%
COc1ccc2c(c1)O[C@H](c1ccc(OC)c(OC)c1)C[C@@H]2NC(=O)C1(c2ccc3c(c2)OC(F)(F)O3)CC1  remaining binding (cell-free assay; competition with immobilised ligand; 1 µM): 78%
CN(C)c1nccc(-c2cnn3ncccc23)n1  remaining binding (binding; 1 µM): 71%
O=C(NCCCC1CCCCC1)c1ccc(CNC(=O)c2cnn(-c3ccccc3)c2C(F)(F)F)cc1  remaining binding (cell-free assay; competition with immobilised ligand; 0.1 µM): 80%
Cc1cnc(Nc2ccc(C(=O)N3CCC(N4CCCC4)CC3)cc2)nc1-c1cc2ccccc2s1  remaining binding (binding; competition with immobilised ligand; 1 µM): 81%
CNC(=O)[C@@H]1CC[C@@H](n2c(-c3ccc4cnccc4c3)nc3ccc(C(=O)NCc4cccc(C(N)=O)c4)cc32)C1  remaining binding (binding; competition with immobilised ligand; 1 µM): 78%
N[C@H]1CCN(c2nccc(-c3cnn4ncccc34)n2)C1  remaining binding (binding; 1 µM): 69%
CN(c1ccnc(CNc2nc(Nc3ccc4c(c3)CC(=O)N4)ncc2C(F)(F)F)n1)S(C)(=O)=O  remaining binding (cell-free assay; competition with immobilised ligand; 1 µM): 40%
F[C@@H]1CCN(c2nccc(-c3cnn4ncccc34)n2)C1  remaining binding (binding; 1 µM): 100%
CNC(=O)Nc1ccc2c(c1)CC[C@@]21OC(=O)N(CC(=O)N(Cc2ccc(F)cc2)[C@@H](C)C(F)(F)F)C1=O  remaining binding (cell-free assay; competition with immobilised ligand; 1 µM): 91%
CN(C)c1ncc(F)c(-c2cnn3ncccc23)n1  remaining binding (binding; 1 µM): 79%
c1cncc(-c2cccc(Nc3nccc(NC4CCCCC4)n3)c2)c1  remaining binding (binding; competition with immobilised ligand; 10 µM): 84%
CC1CCCN1c1nccc(-c2cnn3ncccc23)n1 (stereo not shown)  remaining binding (binding; 1 µM): 97%
Cc1c(NC(=O)c2cc(C(N)=O)nc3cc(F)ccc23)c(C(F)(F)F)nn1Cc1ccc(C#N)cc1  remaining binding (cell-free assay; competition with immobilised ligand; 1 µM): 90%
